Data as given in ChEMBL document CHEMBL1157747, “Discovery, structure-activity relationships, pharmacokinetics, and efficacy of glucokinase activator (2R)-3-cyclopentyl-2-(4-methanesulfonylphenyl)-N-thiazol-2-yl-propionamide (RO0281675)” (J Med Chem, 2010).
≈ marks a conversion by molar mass, not a printed value. Calls of active or inactive are those of the source. The rule behind the calls is not given here.

Tests used:
[1] = tested on: Glucokinase (Homo sapiens); assay: Activity of glucokinase assessed as stimulatory concentration required to increase 1.5 fold enzymatic activity
[2] = tested on: Glucokinase (Homo sapiens); assay: Activity of glucokinase at 30 uM
[3] = tested on: Glucokinase (Homo sapiens); assay: Activity of glucokinase up to 10 uM
[4] = Tmax in CD rat at 30 mg/kg, po; type: ADME, organism-based; design: dose 30 mg/kg, route oral; conditions: in vivo
[5] = AUC (0 to infinity) in CD rat at 30 mg/kg, po; type: ADME, organism-based; design: time infinity, dose 30 mg/kg, route oral; conditions: plasma
[6] = Volume of distribution at steady state in CD rat at 5 mg/kg, iv; type: ADME, organism-based; design: dose 5 mg/kg, route intravenous; conditions: in vivo, read-out: Vdss
[7] = Cmax in CD rat at 30 mg/kg, po; type: ADME, organism-based; design: dose 30 mg/kg, route oral; conditions: in vivo
[8] = Oral bioavailability in CD rat at 10 mg/kg; type: ADME, organism-based; conditions: in vivo
[9] = AUC (0 to infinity) in CD rat at 10 mg/kg, po; type: ADME, organism-based; design: time infinity, dose 10 mg/kg, route oral; conditions: plasma
[10] = tested on: Mus musculus; assay: Reduction in glucose AUC in C57BL/6J mouse at 50 mg/kg, po pretreated 30 mins by oral glucose tolerance test relative to control; type: functional, organism-based; design: dose 50 mg/kg
Summary of the method: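 Male C57BL/6J mice got a single oral 50 mg/kg dose and underwent an oral glucose tolerance test. Fasting glucose and glucose tolerance were compared with vehicle-treated animals. Values are mean ± STD, n = 6 per time point; Student's t test, P < 0.05.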

[11] = tested on: Pancreatic islet; assay: […] of glucose-stimulated insulin secretion in C57BL/6J mouse isolated pancreatic islets cells after 4 to 5 days
[12] = Tmax in CD rat at 10 mg/kg, po; type: ADME, organism-based; design: dose 10 mg/kg, route oral; conditions: in vivo
[13] = Clearance in CD rat at 5 mg/kg, iv; type: ADME, organism-based; design: dose 5 mg/kg, route intravenous; conditions: in vivo
[14] = Cmax in CD rat at 10 mg/kg, po; type: ADME, organism-based; design: dose 10 mg/kg, route oral; conditions: in vivo
[15] = AUC (0 to infinity) in CD rat at 5 mg/kg, iv; type: ADME, organism-based; design: time infinity, dose 5 mg/kg, route intravenous; conditions: plasma
[16] = tested on: Glucokinase (Homo sapiens); assay: Activation of glucokinase at 20 uM relative to control
[17] = tested on: Glucokinase (Homo sapiens); assay: Activation of glucokinase assessed as increase in Vmax at 1 uM relative to control
[18] = tested on: Glucokinase (Homo sapiens); assay: Activation of glucokinase assessed as […] in Km at 1 uM relative to control
[19] = Oral bioavailability in CD rat at 30 mg/kg; type: ADME, organism-based; conditions: in vivo
[20] = tested on: Glucokinase (Homo sapiens); assay: Activation of glucokinase assessed as […] in Km at 20 uM relative to control
[21] = Aqueous solubility of the compound; type: physicochemical

Row | Compound | Activity [1] | further results
1 | CNC(=O)NC(=O)C(CC1CCCC1)c1ccc(Cl)cc1 (configuration not stated) | 5.4 µM | 
2 | CNC(=O)NC(=O)[C@@H](CC1CCCC1)c1ccc(Cl)c(Cl)c1 |  | Activity [2]: inactive; Activity [3]: inactive
3 | CNC(=O)NC(=O)C(CC1CCCC1)c1cccc(Cl)c1 (configuration not stated) | 3.7 µM | 
4 | CNC(=O)NC(=O)C(CC1CCCC1)c1cccc(S(=O)(=O)C(F)(F)F)c1 (configuration not stated) | 1 µM | 
5 | O=C(O)c1csc(NC(=O)C(CC2CCCC2)c2ccc(Cl)c(Cl)c2)n1 (configuration not stated) | 29 µM | 
6 | CNC(=O)NC(=O)C(CC1CCCC1)c1ccc([N+](=O)[O-])cc1 (configuration not stated) | 5.4 µM | 
7 | NC(=O)NC(=O)C(CC1CC1)c1ccc(Cl)c(Cl)c1 (configuration not stated) | 40 µM | 
8 | Cc1nc(NC(=O)C(CC2CCCC2)c2ccc(Cl)c(Cl)c2)sc1C (configuration not stated) | 1.6 µM | 
9 | N=C(N)NC(=O)C(CC1CCCC1)c1ccc(Cl)c(Cl)c1 (configuration not stated) |  | Activity [2]: inactive
10 | COC(=O)Cc1csc(NC(=O)C(CC2CCCC2)c2ccc(Cl)c(Cl)c2)n1 (configuration not stated) | 0.82 µM | 
11 | O=C(O)CCNC(=O)NC(=O)C(CC1CCCC1)c1ccc(Cl)c(Cl)c1 (configuration not stated) |  | Activity [2]: inactive
12 | Cc1csc(NC(=O)C(CC2CCCC2)c2ccc(Cl)c(Cl)c2)n1 (configuration not stated) | 1.2 µM | 
13 | CCOC(=O)c1cnc(NC(=O)C(CC2CCCC2)c2ccc(Cl)c(Cl)c2)s1 (configuration not stated) | 8 µM | 
14 | CS(=O)(=O)c1ccc([C@@H](CC2CCCC2)C(=O)Nc2nccs2)cc1 [Ro-281675] |  | Tmax [4]: 4.7 h; AUC(0-inf) [5]: 51700 ng·h/mL; Vd [6]: 2.16 L/kg; Cmax [7]: 4300 µg/mL; bioavailability [8]: 92.8%; AUC(0-inf) [9]: 5150 ng·h/mL; Activity [10]: Active; Activity [11]: Dose-dependent effect; Tmax [12]: 3.3 h; clearance [13]: 30 mL/min/kg; Cmax [14]: 1140 µg/mL; AUC(0-inf) [15]: 2770 ng·h/mL
15 | O=C(Nc1nccs1)C(Cc1ccccc1)c1ccc(Cl)c(Cl)c1 (configuration not stated) |  | Activity [2]: inactive
16 | O=C(Nc1nccs1)C(CC1CCCC1)c1ccc(SC(F)(F)F)cc1 (configuration not stated) | 1.8 µM | 
17 | CC(C)CC(C(=O)NC(N)=O)c1ccc(Cl)c(Cl)c1 (configuration not stated) | 29 µM | 
18 | C[S+]([O-])c1ccc(C(CC2CCCC2)C(=O)Nc2nccs2)cc1 (configuration not stated) | 2.2 µM | 
19 | O=C(O)Cc1csc(NC(=O)C(CC2CCCC2)c2ccc(Cl)c(Cl)c2)n1 (configuration not stated) | 8 µM | 
20 | CNC(=O)NC(=O)C(CC1CCCC1)c1ccc(Br)cc1 (configuration not stated) | 3.8 µM | 
21 | CSc1ccc(C(CC2CCCC2)C(=O)Nc2nccs2)cc1 (configuration not stated) | 2.2 µM | 
22 | O=C(Nc1nc(CCO)cs1)C(CC1CCCC1)c1ccc(Cl)c(Cl)c1 (configuration not stated) | 0.84 µM | 
23 | CC(C)CC(C(=O)NC(=O)N(C)C)c1ccc(Cl)c(Cl)c1 (configuration not stated) |  | Activity [2]: inactive
24 | O=C(O)c1cnc(NC(=O)C(CC2CCCC2)c2ccc(Cl)c(Cl)c2)s1 (configuration not stated) | 26 µM | 

Row | Compound | Activity [1] | further results
25 | Cc1cnc(NC(=O)C(CC2CCCC2)c2ccc(Cl)c(Cl)c2)s1 (configuration not stated) | 0.64 µM | 
26 | O=C(Nc1nccs1)C(CC1CCCC1)c1ccc(S(=O)(=O)C(F)(F)F)cc1 (configuration not stated) | 0.19 µM | 
27 | O=C(Nc1nccs1)C(CC1CCCC1)c1ccc([N+](=O)[O-])cc1 (configuration not stated) | 0.84 µM | 
28 | CCOC(=O)Cc1csc(NC(=O)C(CC2CCCC2)c2ccc(Cl)c(Cl)c2)n1 (configuration not stated) | 0.61 µM | 
29 | CNC(=O)NC(=O)C(CC1CCCC1)c1ccc(SC(F)(F)F)cc1 (configuration not stated) | 1.4 µM | 
30 | CCOC(=O)c1csc(NC(=O)C(CC2CCCC2)c2ccc(Cl)c(Cl)c2)n1 (configuration not stated) | 2.7 µM | 
31 | CNC(=O)NC(=O)C(CC1CCCC1)c1ccccc1 (configuration not stated) | 28.2 µM | 
32 | CNC(=O)NC(=O)C(CC(C)C)c1ccc(Cl)c(Cl)c1 (configuration not stated) | 6 µM | 
33 | O=C(Nc1ncc(CO)s1)C(CC1CCCC1)c1ccc(Cl)c(Cl)c1 (configuration not stated) | 0.75 µM | 
34 | O=C(Nc1nc(CO)cs1)C(CC1CCCC1)c1ccc(Cl)c(Cl)c1 (configuration not stated) | 0.99 µM | 
35 | CNC(=O)NC(=O)C(CCC1CCCC1)c1ccc(Cl)c(Cl)c1 (configuration not stated) |  | Activity [2]: inactive
36 | O=C(Nc1nccs1)C(CC1CCCC1)c1cccc(Cl)c1 (configuration not stated) | 1.7 µM | 
37 | CNC(=O)NC(=O)C(CC1CCCC1)c1ccc(SC)cc1 (configuration not stated) | 3.2 µM | 
38 | CNC(=O)NC(=O)C(CC1CCCC1)c1ccc(S(=O)(=O)C(F)(F)F)cc1 (configuration not stated) | 0.3 µM | 
39 | O=C(Nc1nccs1)C(CC1CCCC1)c1cccc(S(=O)(=O)C(F)(F)F)c1 (configuration not stated) | 1.4 µM | 
40 | CNC(=O)N(C)C(=O)C(CC1CCCC1)c1ccc(Cl)c(Cl)c1 (configuration not stated) |  | Activity [2]: inactive
41 | O=C(Nc1nccs1)C(CC1CCCC1)c1ccc(Cl)c(Cl)c1 (configuration not stated) | 0.94 µM | solubility [21]: 5 µg/mL (≈ 13.5 µM)
42 | CCCCNC(=O)NC(=O)C(CC1CCCC1)c1ccc(Cl)c(Cl)c1 (configuration not stated) |  | Activity [2]: inactive
43 | O=C(Nc1nccs1)C(CC1CCCC1)c1ccc(Cl)cc1 (configuration not stated) | 3.1 µM | 
44 | COC(=O)c1cnc(NC(=O)C(CC2CCCC2)c2ccc(Cl)c(Cl)c2)s1 (configuration not stated) | 0.92 µM | 
45 | O=C1NCCN1C(=O)C(CC1CCCC1)c1ccc(Cl)c(Cl)c1 (configuration not stated) |  | Activity [2]: inactive
46 | CNC(=O)NC(=O)C(CC1CCCC1)c1ccc(F)c(F)c1 (configuration not stated) | 8.5 µM | 
47 | CNC(=O)NC(=O)C(CC1CCCC1)c1ccc(S(C)(=O)=O)cc1 (configuration not stated) | 1.5 µM | 
48 | COC(=O)c1csc(NC(=O)C(CC2CCCC2)c2ccc(Cl)c(Cl)c2)n1 (configuration not stated) | 0.5 µM | solubility [21]: 24 µg/mL (≈ 56.2 µM)

Now from value to compound, other results behind:

Row | Activity [1] | Compound | further results
49 | 12 µM | NC(=O)NC(=O)C(CC1CCCCCC1)c1ccc(Cl)c(Cl)c1 (configuration not stated) | 
50 | 10 µM | NC(=O)NC(=O)C(CC1CCC1)c1ccc(Cl)c(Cl)c1 (configuration not stated) | 
51 | 3.4 µM | O=C(NCCO)NC(=O)C(CC1CCCC1)c1ccc(Cl)c(Cl)c1 (configuration not stated) | 
52 | 1.3 µM | CCOC(=O)CNC(=O)NC(=O)C(CC1CCCC1)c1ccc(Cl)c(Cl)c1 (configuration not stated) | 
53 | 1.3 µM | C=CCNC(=O)NC(=O)C(CC1CCCC1)c1ccc(Cl)c(Cl)c1 (configuration not stated) | 
54 | 8.4 µM | CCOC(=O)CCNC(=O)NC(=O)C(CC1CCCC1)c1ccc(Cl)c(Cl)c1 (configuration not stated) | 
55 | 0.53 µM | CCNC(=O)NC(=O)C(CC1CCCC1)c1ccc(Cl)c(Cl)c1 (configuration not stated) | 
56 | 6.3 µM | CC(C)CNC(=O)NC(=O)C(CC1CCCC1)c1ccc(Cl)c(Cl)c1 (configuration not stated) | 
57 | 0.55 µM | COC(=O)CNC(=O)NC(=O)C(CC1CCCC1)c1ccc(Cl)c(Cl)c1 (configuration not stated) | 
58 | 0.41 µM | CNC(=O)NC(=O)[C@H](CC1CCCC1)c1ccc(Cl)c(Cl)c1 | Tmax [4]: 3.3 h; AUC(0-inf) [5]: 1460 ng·h/mL; Vd [6]: 4.21 L/kg; fold change (FC) [16]: 1.7; Cmax [7]: 0.471 µg/mL; bioavailability [8]: 12%; AUC(0-inf) [9]: 455 ng·h/mL; fold change (FC) [17]: 1.4; fold change (FC) [18]: 0.66; Activity [10]: Active; Activity [11]: Dose-dependent effect; bioavailability [19]: 13%; Tmax [12]: 1.4 h; clearance [13]: 43.5 mL/min/kg; fold change (FC) [20]: 0.22; Cmax [14]: 133 µg/mL; AUC(0-inf) [15]: 1880 ng·h/mL
59 | 3.2 µM | COC(=O)CCNC(=O)NC(=O)C(CC1CCCC1)c1ccc(Cl)c(Cl)c1 (configuration not stated) | 
60 | inactive | O=C(O)CNC(=O)NC(=O)C(CC1CCCC1)c1ccc(Cl)c(Cl)c1 (configuration not stated) | 
61 | 3.8 µM | CNC(=S)NC(=O)C(CC1CCCC1)c1ccc(Cl)c(Cl)c1 (configuration not stated) | 
62 | 1 µM | CNC(=O)NC(=O)C(CC1CCCC1)c1ccc(Cl)c(Cl)c1 (configuration not stated) | 
63 | 1.4 µM | CNC(=O)NC(=O)C(CC1CCCCC1)c1ccc(Cl)c(Cl)c1 (configuration not stated) | 
64 | 4.4 µM | NC(=O)NC(=O)C(CC1CCCC1)c1ccc(Cl)c(Cl)c1 (configuration not stated) | 
65 | 1.3 µM | CCCNC(=O)NC(=O)C(CC1CCCC1)c1ccc(Cl)c(Cl)c1 (configuration not stated) | 
66 | 8.9 µM | NC(=O)NC(=O)C(CC1CCCCC1)c1ccc(Cl)c(Cl)c1 (configuration not stated) | 
